Assay results taken from ChEMBL document CHEMBL1123641, “Antiulcer agents. 2. Gastric antisecretory, cytoprotective, and metabolic properties of substituted imidazo[1,2-a]pyridines and analogues” (J Med Chem, 1987).
Activity calls are given as the source filed them. The rule behind the calls is not given here.

Columns and labels:
Canis familiaris [1] = experiment: Antisecretory activity in histamine stimulated dogs at 1 mg/kg dose administered intravenously; type: functional; details: Canis lupus familiaris, route intravenous
Summary of the method: (§1)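 Adult mongrel dogs with surgically prepared Heidenhain pouches, acid secretion stimulated with histamine. Compound given intravenously (0.1-5 mg/kg range). Acid output reduction is expressed relative to the nondrug-treated control value in the same animal, each dog serving as its own control. Unless noted otherwise, one dog per compound. ED50 is the iv dose reducing acid output to 50% of control.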

Canis familiaris [2] = experiment: Antisecretory activity in histamine stimulated dogs at 2 mg/kg dose administered intravenously; type: functional; details: Canis lupus familiaris, route intravenous; summary of the method: as §1
Canis familiaris [3] = experiment: Antisecretory activity in histamine stimulated dogs at 2 mg/kg dose administered orally; type: functional; details: Canis lupus familiaris, route oral
Summary of the method: (§2)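 Heidenhain pouch mongrel dogs, histamine-stimulated acid secretion. Compound given orally at 2–8 mg/kg. Reduction in acid output is relative to the same animal's own nondrug control, since histamine response depends on pouch size. Usually a single dog per compound. Oral ED50 is the dose reducing acid output to 50% of control.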

Canis familiaris [4] = experiment: Antisecretory activity in histamine stimulated dogs at 4 mg/kg dose administered orally; type: functional; details: Canis lupus familiaris, route oral; summary of the method: as §2
Canis familiaris [5] = experiment: Antisecretory activity in histamine stimulated dogs at 8 mg/kg dose administered orally; type: functional; details: Canis lupus familiaris, route oral; summary of the method: as §2
Rattus norvegicus [6] = organism: Rattus norvegicus; experiment: Cytoprotective activity in rats against the ethyl alcohol stimulated ulcers measured as effective dose; type: functional
Summary of the method: (§3)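 Rats were dosed orally at 1–30 mg/kg, 30 min before an oral challenge of absolute ethanol. Ethanol-induced gastric lesions were scored 1 h later, and an effective dose was estimated.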

Rattus norvegicus [7] = experiment: Antisecretory activity in pylorus ligated rats at a 40 mg/kg dose administered intraperitoneally; type: functional; details: ip, route intraperitoneal
Summary of the method: (§4)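 Pylorus-ligated rats, six per compound and eight controls. Compound given intraperitoneally at 40 mg/kg at the time of ligation. Reduction in acid output measured over 4 h.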

Rattus norvegicus [8] = organism: Rattus norvegicus; experiment: Cytoprotective activity in rats against the ethyl alcohol stimulated ulcers measured as effective dose; In active; type: functional, organism-based; summary of the method: as §3
Canis familiaris [9] = experiment: The intravenous dose of cimetidine required to reduce acid output to 50% of control value in histamine stimulated dogs; details: Canis lupus familiaris
Canis familiaris [10] = experiment: The oral dose of cimetidine required to reduce acid output to 50% of control value in histamine stimulated dogs; details: Canis lupus familiaris
Canis familiaris [11] = organism: Canis familiaris; details: Canis lupus familiaris
Rattus norvegicus [12] = organism: Rattus norvegicus; experiment: animal or person; details: Canis lupus familiaris, in Rattus norvegicus, ip, 4 h
Canis familiaris [13] = experiment: Antisecretory activity in histamine stimulated dogs at 0.1 mg/kg dose administered intravenously; type: functional; details: Canis lupus familiaris, route intravenous; summary of the method: as §1
Canis familiaris [14] = experiment: Antisecretory activity in histamine stimulated dogs at 5 mg/kg dose administered intravenously; type: functional; details: Canis lupus familiaris; route intravenous; summary of the method: as §1
Canis familiaris [15] = experiment: Antisecretory activity in histamine stimulated dogs at 5 mg/kg dose administered orally measured as 50% effective concentration; type: functional; details: Canis lupus familiaris, route oral; summary of the method: as §2
Canis familiaris [16] = experiment: Antisecretory activity in histamine stimulated dogs following 5 mg/kg i.v. administration.; type: functional; details: Canis lupus familiaris, route intravenous; summary of the method: as §1
Canis familiaris [17] = experiment: Antisecretory activity in histamine stimulated dogs at 5 mg/kg dose administered orally; type: functional; details: Canis lupus familiaris; route oral; summary of the method: as §2
Canis familiaris [18] = experiment: percentage inhibition of acid secretion in histamine stimulated dogs at a dose of 0.05 mg/kg; type: functional; details: Canis lupus familiaris
Canis familiaris [19] = experiment: percentage inhibition of acid secretion in histamine stimulated dogs at a dose of 0.2 mg/kg; type: functional; details: Canis lupus familiaris
Canis familiaris [20] = experiment: percentage inhibition of acid secretion in histamine stimulated dogs at a dose of 0.4 mg/kg; type: functional; details: Canis lupus familiaris
Rattus norvegicus [21] = experiment: Antisecretory activity in pylorus ligated rats at 40 mg/kg dose administered intraperitoneal; type: functional; details: ip; summary of the method: as §4
Rattus norvegicus [22] = experiment: Antisecretory activity in pylorus ligated rats at 40 mg/kg dose administered intraperitoneally; details: ip

Cc1nc2c(CCc3ccccc3)cccn2c1N
inhibition in vivo at 1 mg/kg (Canis familiaris [1]): 46%
inhibition in vivo at 2 mg/kg (Canis familiaris [2]): 71%
inhibition in vivo at 2 mg/kg (Canis familiaris [3]): 19%
inhibition in vivo at 4 mg/kg (Canis familiaris [4]): 41%
inhibition in vivo at 8 mg/kg (Canis familiaris [5]): 52%
ED50 (Rattus norvegicus [6]): 9 mg/kg
inhibition in vivo at 40 mg/kg (Rattus norvegicus [7]): 47%

CC(=O)Oc1c(C)nc2c(CCc3ccccc3)cccn12
inhibition in vivo at 2 mg/kg (Canis familiaris [2]): 6%
ED50 (Rattus norvegicus [8]): inactive
inhibition in vivo at 40 mg/kg (Rattus norvegicus [7]): 64%

CN/C(=N\CCSCc1nc[nH]c1C)NC#N [CIMETIDINE]
ED50 (Canis familiaris [9]): 0.66 mg/kg
ED50 (Canis familiaris [10]): 1.25 mg/kg
ED50 (Canis familiaris [11]): inactive
ED50 (Rattus norvegicus [12]): 26.1 mg/kg

Cc1nc2c(OCc3cccs3)cccn2c1N
inhibition in vivo at 0.1 mg/kg (Canis familiaris [13]): 12%
inhibition in vivo at 2 mg/kg (Canis familiaris [2]): 77%
inhibition in vivo at 2 mg/kg (Canis familiaris [3]): 30%
inhibition in vivo at 4 mg/kg (Canis familiaris [4]): 80%
inhibition in vivo at 8 mg/kg (Canis familiaris [5]): 86%
ED50 (Rattus norvegicus [6]): 5 mg/kg
inhibition in vivo at 40 mg/kg (Rattus norvegicus [7]): 70%

Cc1nc2c(OCc3ccccc3)cccn2c1CC#N
ED50 (Canis familiaris [14]): 0.09 mg/kg
ED50 at 5 mg/kg (Canis familiaris [15]; dose 5 mg/kg): 4.4 mg/kg
inhibition in vivo at 0.1 mg/kg (Canis familiaris [13]): 49%
inhibition in vivo at 1 mg/kg (Canis familiaris [1]): 83%
inhibition in vivo at 2 mg/kg (Canis familiaris [2]): 95%
inhibition in vivo at 2 mg/kg (Canis familiaris [3]): 20%
inhibition in vivo at 4 mg/kg (Canis familiaris [4]): 42%
inhibition in vivo at 5 mg/kg (Canis familiaris [16]): 99%
inhibition in vivo at 8 mg/kg (Canis familiaris [5]): 77%
ED50 (Rattus norvegicus [6]): 3 mg/kg
inhibition in vivo at 40 mg/kg (Rattus norvegicus [7]): 98%

Cc1nc2c(OCc3ccccc3)cccn2c1N
ED50 (Canis familiaris [14]): 0.1 mg/kg
ED50 (Canis familiaris [17]): 2 mg/kg
inhibition in vivo at 0.05 mg/kg (Canis familiaris [18]): 15%
inhibition in vivo at 0.2 mg/kg (Canis familiaris [19]): 41%
inhibition in vivo at 0.1 mg/kg (Canis familiaris [13]): 55%
inhibition in vivo at 2 mg/kg (Canis familiaris [2]): 97%
inhibition in vivo at 2 mg/kg (Canis familiaris [3]): 50%
inhibition in vivo at 4 mg/kg (Canis familiaris [4]): 74%
inhibition in vivo at 8 mg/kg (Canis familiaris [5]): 96%
ED50 (Rattus norvegicus [6]): 6 mg/kg
inhibition in vivo at 40 mg/kg (Rattus norvegicus [7]): 99%

Cc1ccn2c(CC#N)c(C)nc2c1OCc1ccccc1
ED50 (Canis familiaris [14]): 0.53 mg/kg
ED50 (Canis familiaris [15]): 7.8 mg/kg
inhibition in vivo at 0.2 mg/kg (Canis familiaris [19]): 1%
inhibition in vivo at 0.4 mg/kg (Canis familiaris [20]): 39%
inhibition in vivo at 1 mg/kg (Canis familiaris [1]): 74%
inhibition in vivo at 2 mg/kg (Canis familiaris [2]): 90%
inhibition in vivo at 2 mg/kg (Canis familiaris [3]): 8%
inhibition in vivo at 4 mg/kg (Canis familiaris [4]): 20%
inhibition in vivo at 8 mg/kg (Canis familiaris [5]): 59%
ED50 (Rattus norvegicus [6]): 13 mg/kg
inhibition in vivo at 40 mg/kg (Rattus norvegicus [7]): 99%

Cc1nc2cccc(CCc3ccccc3)n2c1N
ED50 (Rattus norvegicus [6]): 14 mg/kg
inhibition in vivo at 40 mg/kg (Rattus norvegicus [21]): 40%

COc1c(C)nc2c(CCc3ccccc3)cccn12
inhibition in vivo at 2 mg/kg (Canis familiaris [2]): 0%
ED50 (Rattus norvegicus [6]): 20 mg/kg
inhibition in vivo at 40 mg/kg (Rattus norvegicus [22]): 45%

Cc1nc2c(OCc3ccccc3)nccn2c1N
ED50 (Canis familiaris [14]): 0.8 mg/kg
ED50 (Canis familiaris [17]): 1.4 mg/kg
inhibition in vivo at 0.2 mg/kg (Canis familiaris [19]): 15%
inhibition in vivo at 0.4 mg/kg (Canis familiaris [20]): 41%
inhibition in vivo at 1 mg/kg (Canis familiaris [1]): 56%
inhibition in vivo at 2 mg/kg (Canis familiaris [2]): 65%
inhibition in vivo at 2 mg/kg (Canis familiaris [3]): 63%
inhibition in vivo at 4 mg/kg (Canis familiaris [4]): 69%
inhibition in vivo at 8 mg/kg (Canis familiaris [5]): 70%
ED50 (Rattus norvegicus [6]): 5 mg/kg
inhibition in vivo at 40 mg/kg (Rattus norvegicus [7]): 79%
